Experimental data taken from article PMC8259413 (Biochemistry, 2015).

Columns and labels:
[1] = target: Pol β binary complex (Pol β/sngDNA) (Rattus norvegicus, UniProt P06766); format: binding; conditions: for ΔH of binding (ITC) / ΔS of binding (ITC): binding to Pol β binary complex, 23 °C
In short: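 Binary complex formed with 20-mer single-nucleotide-gapped duplex DNA (DNA:protein ~1.5:1). Ligands were nonhydrolyzable α,β-imido dNTP analogues, titrated in matched buffer (50 mM HEPES, 100 mM NaCl, 5 mM MgCl₂, 2 mM DTT, pH 7.4) at 1000 rpm with 250 s between injections. Matching analogue: 0.2 mM into 0.013 mM complex. Mismatching analogue: 6 mM into 0.106 mM complex.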

[2] = target: binary Pol β complex (Pol β/sngDNA) (Homo sapiens, UniProt P06746); assay: NMR lineshape analysis; format: binding, rat
In short: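 It was titrated with Mg²⁺-containing nonhydrolyzable matching (0–2:1) or mismatching (0.15–4.6:1) dNTP analogue, followed by ¹H–¹⁵N TROSY/HSQC. Resonances resolved in both dimensions throughout were fitted to a two-state model for koff and KD.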

Row | SMILES | fold weaker binding than the matching nucleotide ([1]; based upon ITC data) | ΔH of binding (ITC) [1] | ΔS of binding (ITC) [1] | fold greater koff than that measured for the matching nucleotide ([2]; NMR line shape data) | kex of nucleotide binding/dissociation within the binding cavity ([2]; in the presence of 3.0 mM dApNHpp, estimated) | koff (NMR lineshape analysis) ([2]; two-state model, global fit of nine residues, 23 °C)
1 | Nc1ncnc2c1ncn2[C@H]1C[C@H](O)[C@@H](COP(=O)(O)NP(=O)(O)OP(=O)(O)O)O1 [dApNHpp, 2′-deoxyadenosine-5′[(α,β)-imido]triphosphate] | approximately 300 fold | 8.84 ± 2.2 kcal/mol | 195 ± 32 J/mol−K | approximately 50 fold | ~7000 s⁻¹ | –
2 | Nc1ccn([C@H]2C[C@H](O)[C@@H](COP(=O)(O)NP(=O)(O)OP(=O)(O)O)O2)c(=O)n1 [dCpNHpp, 2′-Deoxycytidine-5′-[(α,β)-imido]triphosphate] | – | 22.2 ± 0.24 kcal/mol | 432 ± 5 J/mol−K | – | – | 5.1 s⁻¹
